Calls of active or inactive are those of the source. No cut-off for these calls is given here.
How the values were obtained:
[1] = test system: Bel-7402; assay: Induction of autophagy in human Bel7402 cells assessed as upregulation of LC3-2 level at 1 uM after 24 to 72 hrs by Western blot analysis; format: functional, cell-based
How it was run: (§1)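 Bel7402 cells (1.5 × 10^5/mL) exposed to compound at indicated doses, or vehicle, for 24 or 72 h. Lysates (0.05 mg/lane) separated on 12% SDS-PAGE, blotted to nitrocellulose, blocked in 5% milk. Probed with anti-LC3, anti-p62 and anti-beclin-1, HRP secondary, chemiluminescent detection. Levels quantified relative to β-actin; three separate assays, mean ± SD.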

[2] = test system: HepG2; assay: Antiproliferative activity against human HepG2 cells after 72 hrs by MTT assay; format: functional, cell-based; conditions: HepG2, 72 h
[3] = molecular target: Histone deacetylase 1 (Homo sapiens, UniProt Q13547); assay: Inhibition of HDAC1 (unknown origin) using Boc-Lys (Ac)-AMC as substrate incubated for 60 mins by fluorimetric assay
[4] = test system: Bel7402/5-FU; assay: Antiproliferative activity against human Bel7402/5-FU cells at 0.2 to 5 uM after 72 hrs by MTT assay; format: functional, cell-based
How it was run: (§2)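 Cells grown in DMEM with 10% heat-inactivated FBS, penicillin/streptomycin, 37 °C, 5% CO2. Seeded at 10^4 cells/mL overnight, then exposed to a range of compound concentrations for 72 h; 0.1% DMSO negative control. MTT (5 mg/mL stock) added, absorbance read at 570 nm; percent inhibition from three independent experiments, mean ± SD.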

[5] = test system: Bel-7402; assay: Induction of autophagy in human Bel7402 cells assessed as upregulation of Beclin1 level at 1 to 5 uM after 24 to 72 hrs by Western blot analysis; format: functional, cell-based; how it was run: as §1
[6] = Inhibition of PI3K/AKT/mTOR signaling in human Bel7402 cells assessed as reduction in AKT phosphorylation after 24 to 72 hrs by Western blot analysis; format: cell-based
How it was run: (§3)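 Bel7402 cells (1.5 × 10^5/mL) exposed to compound at 1.0 and 2.5 μM for 24 or 72 h. Lysates (0.05 mg/lane) separated on 12% SDS-PAGE and blotted to nitrocellulose. Probed for total Akt, phospho-Akt (Ser473), total mTOR and phospho-mTOR, HRP secondary, chemiluminescent detection. Quantified from three separate assays, mean ± SD.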

[7] = molecular target: T1, Histone deacetylase (Homo sapiens) (UniProt Q13547+O15379+Q9UBN7+Q92769+Q9UQL6+Q8WUI4+Q9BY41+Q96DB2+P56524+Q9UKV0+Q969S8); assay: Inhibition of HDAC in human Bel7402 cells assessed as increase in acetylated histone h3 expression incubated for 72 hrs by Western blot analysis; format: cell-based
How it was run: (§4)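 Bel7402 cells exposed to vehicle or compound (1.0 and 3.0 μM) for 72 h, with SAHA 5.0 μM as reference. Lysates (0.05 mg/lane) run on 12% SDS-PAGE and transferred to nitrocellulose. Probed with anti-acetyl-H3 and anti-acetyl-α-tubulin, HRP secondary, chemiluminescence. Quantified from three separate assays, mean ± SD.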

[8] = species on record: Homo sapiens; assay: Selectivity ratio of IC50 for human HDAC3 to IC50 for human HDAC6
How it was run: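 Recombinant human HDAC1, 3, 6 and 8 (fluorimetric kit) incubated with compound over a range of concentrations and Boc-Lys(Ac)-AMC substrate at 37 °C for 60 min. Reaction quenched with lysine developer; after 30 min, fluorescence read at ex 355/em 460 nm. Inhibition taken relative to control and IC50 fitted; ratios built from these IC50s.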

[9] = test system: Bel-7402; assay: Antiproliferative activity against human Bel7402 cells at 0.2 to 5 uM after 72 hrs by MTT assay; format: functional, cell-based; how it was run: as §2
[10] = test system: Bel-7402; assay: Effect on mTOR expression in human Bel7402 cells at 1 to 2.5 uM after 24 to 72 hrs by Western blot analysis; format: ADME, cell-based; conditions: bel-7402, 2.5 µM; how it was run: as §3
[11] = molecular target: T1, Histone deacetylase (Homo sapiens); assay: Inhibition of HDAC in human Bel7402 cells assessed as increase in acetylated alpha-tubulin expression incubated for 72 hrs by Western blot analysis; format: cell-based; how it was run: as §4
[12] = test system: Bel-7402; assay: Induction of apoptosis in human Bel7402 cells assessed as annexin-V positive cells at 5 uM after 72 hrs by Annexin-V/PI staining based flow cytometry relative to control; format: functional
How it was run: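 Bel7402 cells (10 000) cultured overnight, then exposed to compound at 1.0 or 5.0 μM, or vehicle, for 72 h. Harvested, stained with annexin-V APC and 7-AAD for 15 min. Apoptotic percentage measured by flow cytometry (APC ex 633/em 660 nm; 7-AAD ex 488/em 647 nm). Three separate assays, mean ± SD.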

[13] = test system: Bel-7402; assay: Effect on AKT expression in human Bel7402 cells at 1 to 2.5 uM after 24 to 72 hrs by Western blot analysis; format: ADME, cell-based; conditions: bel-7402, 2.5 µM; how it was run: as §3
[14] = test system: Bel-7402; assay: Induction of autophagy in human Bel7402 cells assessed as upregulation of LC3-2 level at 5 uM after 24 to 72 hrs by Western blot analysis; format: functional, cell-based; how it was run: as §1
[15] = test system: Bel-7402; assay: Induction of apoptosis in human Bel7402 cells assessed as decrease in Bcl-2 expression after 72 hrs by Western blot analysis; format: functional, cell-based
How it was run: (§5)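 Subconfluent Bel7402 cells (1.5 × 10^5/mL) exposed to vehicle or compound for 72 h, then lysed. Lysates (0.05 mg/lane) run on 12% SDS-PAGE, transferred to nitrocellulose, blocked in 5% nonfat milk. Probed for Bax, Bcl-2, cleaved caspase-3 and cleaved PARP, with HRP secondary and chemiluminescence. Levels normalized to β-actin; three separate assays, mean ± SD.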

[16] = molecular target: T2, Histone deacetylase 8 (Homo sapiens, UniProt Q9BY41); assay: Inhibition of human HDAC8 using Boc-Lys (Ac)-AMC as substrate incubated for 60 mins by fluorimetric assay
T2 sequence (Q9BY41 whole entry): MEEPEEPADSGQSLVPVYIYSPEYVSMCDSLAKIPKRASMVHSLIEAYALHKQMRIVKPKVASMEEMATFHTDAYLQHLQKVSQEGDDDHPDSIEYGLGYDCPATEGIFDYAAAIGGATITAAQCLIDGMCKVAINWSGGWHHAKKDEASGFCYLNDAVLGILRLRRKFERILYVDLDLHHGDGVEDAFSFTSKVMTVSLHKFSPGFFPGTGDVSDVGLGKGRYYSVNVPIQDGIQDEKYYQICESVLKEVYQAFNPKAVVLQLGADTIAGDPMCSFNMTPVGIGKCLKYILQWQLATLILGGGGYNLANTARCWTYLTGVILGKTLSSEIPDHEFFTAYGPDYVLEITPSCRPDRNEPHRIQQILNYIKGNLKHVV

[17] = test system: Bel-7402; assay: Induction of autophagy in human Bel7402 cells assessed as accumulation of autophagic vacuoles at 1 uM after 24 hrs by acridine orange staining based fluorescence microscopic method; format: functional, cell-based
How it was run: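 Bel7402 cells (10 000) cultured overnight, then exposed to compound at 1.0 or 5.0 μM, or vehicle. Stained with 1 mg/mL acridine orange for 15−20 min, then dye removed. Red versus green fluorescence viewed by fluorescence microscopy at 400×. Representative images from three independent experiments.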

[18] = test system: Bel-7402; assay: Induction of apoptosis in human Bel7402 cells assessed as increase in cleaved caspase-3 level at 1 uM after 72 hrs by Western blot analysis; format: functional, cell-based; how it was run: as §5

Sequence of Histone deacetylase 1 (Q13547 whole entry): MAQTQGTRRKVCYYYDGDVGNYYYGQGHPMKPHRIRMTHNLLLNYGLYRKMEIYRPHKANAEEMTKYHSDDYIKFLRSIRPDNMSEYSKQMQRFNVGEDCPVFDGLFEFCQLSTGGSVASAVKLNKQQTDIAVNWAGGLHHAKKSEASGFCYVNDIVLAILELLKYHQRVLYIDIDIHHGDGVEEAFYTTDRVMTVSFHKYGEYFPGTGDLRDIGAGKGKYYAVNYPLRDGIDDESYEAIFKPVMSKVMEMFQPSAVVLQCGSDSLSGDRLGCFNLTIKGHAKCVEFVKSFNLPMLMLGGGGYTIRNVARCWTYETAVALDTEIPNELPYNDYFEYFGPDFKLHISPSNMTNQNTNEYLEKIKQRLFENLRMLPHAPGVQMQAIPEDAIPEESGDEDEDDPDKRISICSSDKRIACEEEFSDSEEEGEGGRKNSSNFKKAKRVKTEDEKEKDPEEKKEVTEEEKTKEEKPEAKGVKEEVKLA

IC50 [2]: 1400 nM
IC50 [3]: 27 nM
inhibition [7]: Dose-dependent effect
Ratio IC50 [8]: 7 to 11
inhibition [11]: Dose-dependent effect
IC50 [16]: > 1000 nM
SMILES: COc1ccc(-c2nc(NCCCOc3ccc(/C=C/C(=O)NO)cc3OC)cc3c2[nH]c2ccccc23)cc1
Activity [1]: Active
Activity [4]: Active
Activity [5]: Active
inhibition [6]: Dose-dependent effect
Activity [9]: Active
Activity [10]: Non-Toxic
Activity [12]: 73.8%
Activity [13]: Non-Toxic
Activity [14]: Active
Activity [15]: Dose-dependent effect
Activity [17]: Active
Activity [18]: Active

Reference: ChEMBL document CHEMBL4376807, “Hydroxamic Acid Derivatives of β-Carboline/Hydroxycinnamic Acid Hybrids Inducing Apoptosis and Autophagy through the PI3K/Akt/mTOR Pathways” (J Nat Prod, 2019)
